Our source for the GI50 values is ChEMBL document CHEMBL1155584, “Bioactive compounds from Psorothamnus junceus” (J Nat Prod, 2000).

The structures appear in SMILES notation. Values after ≈ are worked out from the molar mass of the structure shown.

What all share (format): functional
The test system of test [1] is A549. Kind of test: Cytotoxicity against human A549 cells by MTT assay. In short, it runs like this: (§1)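 Human tumour lines (A-549 lung carcinoma, MCF-7 breast carcinoma, HT-29 colon adenocarcinoma, SK-MEL-5 melanoma from an axillary node metastasis, Malme-3M melanoma from a lung metastasis) tested with a standard MTT protocol. Adriamycin served as the positive control. Results are reported as GI50.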
Background: Tetrazolium assays rely on reduction of a dye to a coloured formazan, in cell work by metabolically active cells.

Test [2] concerns MCF7. Kind of test: Cytotoxicity against human MCF7 cells by MTT assay. In short, it runs like this:
as §1

Test [3] deals with HT-29. Kind of test: Cytotoxicity against human HT29 cells by MTT assay. In short, it runs like this:
as §1

Test [4] deals with SK-MEL-5. Kind of test: Cytotoxicity against human SK-MEL-5 cells by MTT assay. The gist of the method: as §1
The test system of test [5] is Malme-3M. Kind of test: Cytotoxicity against human MALME-3M cells by MTT assay. In short, it runs like this: as §1

Usually GI50 stands for the concentration at which growth is held to half of that of the control. Low readings indicate more potent growth inhibition, high ones less potent growth inhibition.

For the compound `COc1cccc2c1C(=O)c1c(O)c3c(c(O)c1C2=O)C[C@@](O)(C(=O)CO)C[C@@H]3O[C@H]1C[C@H](N)[C@H](O)[C@H](C)O1` [DOXORUBICIN], the concentration for 50% growth inhibition (GI50) in test [1] was found to be 0.04 µg/mL (≈ 0.0736 µM); in test [2] it was 0.2 µg/mL (≈ 0.368 µM); in test [3], 0.06 µg/mL (≈ 0.11 µM); in test [4], 0.03 µg/mL (≈ 0.0552 µM); in test [5] it was 0.1 µg/mL (≈ 0.184 µM).

In the case of `CC(=O)C1=c2oc3c(c2Oc2ccccc21)C(=O)C(C)(C)C(=O)C=3C` [PSOROTHAMNONE A], the concentration for 50% growth inhibition (GI50) in test [1] came out at 40 µg/mL (≈ 119 µM); in test [2] it was 60 µg/mL (≈ 178 µM); in test [3] it was 50 µg/mL (≈ 149 µM); in test [4], 20 µg/mL (≈ 59.5 µM); in test [5], 60 µg/mL (≈ 178 µM).

For `CC1(C)C(=O)C(=C2C=Cc3ccccc3O2)C(=O)C(C)(C)C1=O` [EMORYDONE], the concentration for 50% growth inhibition (GI50) in test [1] turned out to be 3 µg/mL (≈ 9.67 µM); in test [2], 3 µg/mL (≈ 9.67 µM); in test [3], 4 µg/mL (≈ 12.9 µM); in test [4] it was 3 µg/mL (≈ 9.67 µM); in test [5], 1 µg/mL (≈ 3.22 µM).

As to `CC1=c2oc3c(c2C(=O)C(C)(C)C1=O)Oc1ccccc1C=3` [PSOROTHAMNONE B], the concentration for 50% growth inhibition (GI50) in test [1] amounted to 30 µg/mL (≈ 102 µM); in test [2], 40 µg/mL (≈ 136 µM); in test [3], 30 µg/mL (≈ 102 µM); in test [4] it was 40 µg/mL (≈ 136 µM); in test [5], 40 µg/mL (≈ 136 µM).

Consider `COC1=C(C)C(=O)C(C)(C)C(=O)/C1=C1\C=Cc2ccccc2O1` [DALRUBONE], for which the GI50 in test [1] came out at 0.2 µg/mL (≈ 0.644 µM); in test [2], 1 µg/mL (≈ 3.22 µM); in test [3], 0.02 µg/mL (≈ 0.0644 µM); in test [4], 0.4 µg/mL (≈ 1.29 µM); in test [5], 2 µg/mL (≈ 6.44 µM).
